Source: ChEMBL document CHEMBL3271979, “Inhibition of solid tumors by nitrosoureas. 1. Lewis lung carcinoma” (1977)
The source made the active and inactive calls. The calls are words filed in the database; no cut-off is given here.

What was measured:
Mus musculus [1] = test: Antitumor activity against mouse advanced Lewis lung carcinoma allografted in ip dosed BDF1 mouse assessed as disease cure administered as single dose on day 6 or 7 post-tumor implantation; type: functional, organism-based
Procedure, shortened: (§1)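 BDF1 mice (C57Blk/6 × DBA/2) implanted sc by trocar with Lewis lung tumor fragments of about 40 mg, taken only from bacteriologically sterile donor tumors. Mice bearing tumors of about 400 mg (day 6-7) were selected. Each received a single ip dose on day 7, at or below the LD10 in normal mice. Groups were of 10 mice. Tumor weight was taken from calipers as w = ab²/2, measured at least twice weekly. Matched non-tumor mice served as toxicity controls.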

[2] = Antitumor activity against mouse advanced Lewis lung carcinoma allografted in BDF1 mouse assessed as increase in host life span at 44 mg/kg, ip administered as single dose on 7th day post-tumor implantation; type: functional; conditions: route intraperitoneal
Procedure, shortened: (§2)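 BDF1 mice (C57Blk/6 × DBA/2) implanted sc by trocar with about 40 mg Lewis lung tumor fragments from bacteriologically sterile donors. Advanced-disease groups held tumors of about 400 mg by day 6-7, sized by caliper (w = ab²/2). Single ip injection on day 7, in water or saline vehicle, at or below the LD10 in normal mice. Tumors measured at least twice weekly.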

[3] = Antitumor activity against mouse early Lewis lung carcinoma allografted in BDF1 mouse assessed as increase in host life span at 148 mg/kg, ip administered as single dose on 1 or 2 days post-tumor implantation; type: functional; conditions: route intraperitoneal
Procedure, shortened: (§3)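 BDF1 mice (C57Blk/6 × DBA/2) implanted sc by trocar with ~40 mg Lewis lung tumor fragments from bacteriologically sterile donor tumors. Single ip dose on day 1 or 2, as a solution or suspension in water (CMC or gum acacia) or saline (HPC or Tween 80). Read-out is […]. Same-dose toxicity controls were run in nontumor-bearing mice.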

Mus musculus [4] = test: Antitumor activity against mouse advanced Lewis lung carcinoma allografted in ip dosed BDF1 mouse assessed as complete regression of established tumor administered as single dose on day 6 or 7 post-tumor implantation; type: functional, organism-based; procedure, shortened: as §1
[5] = Antitumor activity against mouse early Lewis lung carcinoma allografted in ip dosed BDF1 mouse assessed as disease cure administered as single dose on 1 or 2 days post-tumor implantation measured for 80 days post-drug treatment; type: functional
Procedure, shortened: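 BDF1 mice implanted sc by trocar with ~40 mg Lewis lung fragments from sterile donor tumors. A single ip dose was given on day 1 or 2 after implant, in water or saline vehicle. Cures were scored in animals observed for at least 80 days after treatment. Drug-toxicity controls were matched non-tumor-bearing mice monitored for body weight and deaths.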

Mus musculus [6] = test: Antitumor activity against mouse advanced Lewis lung carcinoma allografted in BDF1 mouse assessed as disease cure at 44 mg/kg, ip administered as single dose on 7th day post-tumor implantation measured for 80 days post-drug treatment; type: functional, organism-based; parameters: dose 44 mg/kg; procedure, shortened: as §1
[7] = Antitumor activity against mouse early Lewis lung carcinoma allografted in BDF1 mouse assessed as increase in host life span at 99 mg/kg, ip administered as single dose on 1 or 2 days post-tumor implantation; type: functional; conditions: route intraperitoneal; procedure, shortened: as §3
[8] = Antitumor activity against mouse early Lewis lung carcinoma allografted in BDF1 mouse assessed as time delay in tumor growth at 99 mg/kg, ip administered as single dose on 1 or 2 days post-tumor implantation; type: functional; conditions: route intraperitoneal
Procedure, shortened: (§4)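 BDF1 mice (C57Blk/6 × DBA/2) implanted sc by trocar with ~40 mg Lewis lung tumor fragments from bacteriologically sterile donors. A single ip dose was given on day 1 or 2, as a solution or suspension in water or saline with suspending agent, at ≤0.5 ml. Tumors were measured by caliper at least twice weekly, with weight = ab²/2. Delay was taken as the days for the tumor to reach 1 g.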

[9] = Antitumor activity against mouse early Lewis lung carcinoma allografted in BDF1 mouse assessed as time delay in tumor growth at 148 mg/kg, ip administered as single dose on 1 or 2 days post-tumor implantation; type: functional; conditions: route intraperitoneal; procedure, shortened: as §4
[10] = Ratio of ED50 for antitumor activity against mouse L1210 cells allografted in ip dosed mouse to LD10 for mouse
[11] = Antitumor activity against mouse early Lewis lung carcinoma allografted in BDF1 mouse assessed as increase in host life span at 152 mg/kg, ip administered as single dose on 1 or 2 days post-tumor implantation; type: functional; conditions: route intraperitoneal; procedure, shortened: as §3
[12] = Antitumor activity against mouse early Lewis lung carcinoma allografted in BDF1 mouse assessed as time delay in tumor growth at 152 mg/kg, ip administered as single dose on 1 or 2 days post-tumor implantation; type: functional; conditions: route intraperitoneal; procedure, shortened: as §4
[13] = Antitumor activity against mouse advanced Lewis lung carcinoma allografted in BDF1 mouse assessed as increase in host life span at 171 mg/kg, ip administered as single dose on 7th day post-tumor implantation; type: functional; conditions: route intraperitoneal; procedure, shortened: as §2
[14] = Antitumor activity against mouse early Lewis lung carcinoma allografted in BDF1 mouse assessed as time delay in tumor growth at 67 mg/kg, ip administered as single dose on 1 or 2 days post-tumor implantation; type: functional; conditions: route intraperitoneal; procedure, shortened: as §4
[15] = Antitumor activity against mouse early Lewis lung carcinoma allografted in BDF1 mouse assessed as increase in host life span at 67 mg/kg, ip administered as single dose on 1 or 2 days post-tumor implantation; type: functional; conditions: route intraperitoneal; procedure, shortened: as §3
[16] = Antitumor activity against mouse early Lewis lung carcinoma allografted in BDF1 mouse assessed as increase in host life span at 11 mg/kg, ip administered as single dose on 1 or 2 days post-tumor implantation; type: functional; conditions: route intraperitoneal
Procedure, shortened: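 Early disease: BDF1 mice carrying sc trocar implants of about 40 mg Lewis lung fragments. One ip dose given on day 1 or 2 after implant, in distilled water or saline, at ≤0.5 ml. Endpoints were % increase in life-span of dying animals and delay in days for the primary tumor to reach 1 g. Untreated controls served as reference.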

Mus musculus [17] = test: Antitumor activity against mouse advanced Lewis lung carcinoma allografted in BDF1 mouse assessed as disease cure at 15 mg/kg, ip administered as single dose on 7th day post-tumor implantation measured for 80 days post-drug treatment; type: functional, organism-based; parameters: dose 15 mg/kg; procedure, shortened: as §1
[18] = Antitumor activity against mouse early Lewis lung carcinoma allografted in BDF1 mouse assessed as time delay in tumor growth at 17 mg/kg, ip administered as single dose on 1 or 2 days post-tumor implantation; type: functional; conditions: route intraperitoneal; procedure, shortened: as §4
[19] = Antitumor activity against mouse early Lewis lung carcinoma allografted in BDF1 mouse assessed as increase in host life span at 17 mg/kg, ip administered as single dose on 1 or 2 days post-tumor implantation; type: functional; conditions: route intraperitoneal; procedure, shortened: as §3
[20] = Antitumor activity against mouse advanced Lewis lung carcinoma allografted in ip dosed BDF1 mouse assessed as increase in host lifespan administered as single dose on day 6 or 7 post-tumor implantation; type: functional
Procedure, shortened: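 Advanced Lewis lung model: about 40 mg fragments implanted sc by trocar into BDF1 mice, and mice with tumors of about 400 mg (day 6-7) selected. Tumor weight from calipers, w = ab²/2. Agent given as one ip dose in distilled water or physiological saline. Nontumor-bearing mice received matching doses as toxicity controls.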

[21] = Antitumor activity against mouse early Lewis lung carcinoma allografted in BDF1 mouse assessed as time delay in tumor growth at 11 mg/kg, ip administered as single dose on 1 or 2 days post-tumor implantation; type: functional; conditions: route intraperitoneal
Procedure, shortened: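 Sc trocar implants of about 40 mg Lewis lung fragments in BDF1 mice. A single ip injection was given on day 1 or 2, in water or physiological saline, at ≤0.5 ml. Tumor size came from caliper length and width as w = ab²/2, measured at least twice weekly. Growth delay is the extra days taken to reach 1 g, compared with untreated controls.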

[22] = Antitumor activity against mouse advanced Lewis lung carcinoma allografted in BDF1 mouse assessed as increase in host life span at 15 mg/kg, ip administered as single dose on 7th day post-tumor implantation; type: functional; conditions: route intraperitoneal; procedure, shortened: as §2

In the case of `C[C@H]1CC[C@H](NC(=O)N(CCF)N=O)CC1`, the Activity (Mus musculus [1]) was “inactive”, the ILS at 44 mg/kg [2] was 94% and the ILS at 148 mg/kg [3] was 0%. The inhibition (Mus musculus [4]) was “Active”, the Activity [5] was 10% and the Activity (Mus musculus [6]) was “inactive”. It also gave an ILS at 99 mg/kg [7] of 34%, a Time [8] of 2.6 days and a Time [9] of 1.4 days. The Ratio [10] was 0.6.

In the case of `O=NN(CCCl)C(=O)N[C@H]1CC[C@H](NC(=O)N(CCCl)N=O)CC1`, the Activity (Mus musculus [1]) was “Active”, the ILS at 152 mg/kg [11] was 41% and the Activity [5] was 10%. For the same molecule, the Time [12] was 4 days, the ILS at 171 mg/kg [13] was 146% and the Time [14] was 2 days. The ILS at 67 mg/kg [15] was 34% and the Ratio [10] was 0.3.

In the case of `O=NN(CCCl)C(=O)NC1CCC(=O)NC1=O` (centres undefined), the Activity (Mus musculus [1]) was “inactive”, the ILS at 11 mg/kg [16] was 32% and the Activity (Mus musculus [17]) was “inactive”. The Time [18] was 3.8 days, the ILS at 17 mg/kg [19] was 28% and the inhibition (Mus musculus [4]) was “Active”. It also gave an Activity [5] of 10%, an ILS [20] of over 25% and a Time [21] of 1.4 days. It also gave an ILS at 15 mg/kg [22] of 49% and a Ratio [10] of 0.4.
